Active and inactive are the calls of the source. No cut-off for these calls is given here.
Legend:
PBMC [1] = assay: Immunostimulatory activity against human PBMC assessed as suppression of IL-9 production at 22 uM after 72 hrs; assay type: functional
How it was run: (§1)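 Unstimulated PBMCs and PHA-blasts from three donors, in three independent experiments, cultured with test compound at 20 μg/ml (21 or 22 μM). Supernatants collected after 72 h. The cytokine profile was read on a Bio-Plex 27-plex human cytokine bead immunoassay, using beads coupled to cytokine-specific monoclonal antibodies and run per the kit instructions.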

[2] = system: Human immunodeficiency virus 1; assay: Antiviral activity against HIV-1 3B infected in human HUT78 cells assessed as prevention of syncytium formation between persistently HIV-1 3B-infected HUT-78 cells and uninfected SupT1 cells after 3 to 4 days by ELISA; assay type: functional, organism-based; conditions: Human immunodeficiency virus 1, 3B, SUP-T1
[3] = system: Human immunodeficiency virus 1; assay: Binding affinity to HIV-1 3B gp120 assessed as association rate constant after 6 mins by SPR analysis in presence of 10 mM CaCl2
[4] = system: Human immunodeficiency virus 1; assay: Antiviral activity against R5 tropic HIV-1 clade A isolate UG273 infected in human PBMC assessed as inhibition of viral replication […] by ELISA; assay type: functional, organism-based; conditions: Human immunodeficiency virus 1, clade A isolate UG273
How it was run: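 PBMCs from healthy donors were stimulated with PHA (2 μg/ml) for 3 days, then seeded at 0.5 × 10^6 cells/well in RPMI 1640 with 10% FCS, IL-2 (25 U/ml) and compound. Virus was added at a final 250 pg p24/ml. Supernatant was taken at day 12 for p24 antigen ELISA.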

[5] = system: Human immunodeficiency virus 1; assay: Binding affinity to HIV-1 HXB2 gp41 after 6 mins by SPR analysis
[6] = Cytotoxicity against human U87 cells after 3 to 4 days; assay type: cell-based, U-87MG ATCC
How it was run: (§2)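 Cells seeded at 20,000–75,000 per well with compound dilutions, incubated 3–4 days at 37°C, and counted on a Coulter particle counter; CC50 is the concentration inhibiting proliferation by 50%.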

[7] = system: Human immunodeficiency virus 1; assay: Ratio of EC90 to EC50 for X4 tropic HIV-1 Bal infected in human PBMC; assay type: functional; conditions: in the assay text read “R5 tropic” for “X4 tropic”
How it was run: (§3)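 PBMCs from healthy donors were PHA-stimulated (2 μg/ml, 3 days, 37°C), then seeded at 0.5 × 10^6 per well with compound dilutions in RPMI 1640 with 10% FCS and IL-2 (25 U/ml). Virus was added at 250 pg p24 or p27/ml final. On day 12, supernatant HIV-1 p24 or HIV-2 p27 was measured by ELISA, giving EC50 and EC90.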

PBMC [8] = assay: Immunostimulatory activity against human PBMC assessed as suppression of IL-13 production at 21 uM after 72 hrs; assay type: functional; how it was run: as §1
PBMC [9] = assay: Immunostimulatory activity against human PBMC assessed as PDGF production at 22 uM after 72 hrs; assay type: functional, cell-based; how it was run: as §1
PBMC [10] = assay: Immunostimulatory activity against human PBMC assessed as IL-1ra production at 21 uM after 72 hrs; assay type: functional, cell-based; how it was run: as §1
[11] = system: Human immunodeficiency virus 1; assay: Antiviral activity against R5 tropic HIV-1 clade C isolate ETH2220 infected in human PBMC assessed as inhibition of viral replication after 12 days by ELISA; conditions: Human immunodeficiency virus 1, clade C isolate ETH2220, 12 days
PBMC [12] = assay: Immunostimulatory activity against human PBMC assessed as IL-12 production at 21 uM after 72 hrs; assay type: functional, cell-based; how it was run: as §1
[13] = Binding affinity to HIV-1 3B gp120 assessed as dissociation rate constant after 6 mins by SPR analysis in presence of 10 mM CaCl2; design: species or system Human immunodeficiency virus 1
PBMC [14] = assay: Immunostimulatory activity against human PBMC assessed as IL-9 production at 22 uM after 72 hrs; assay type: functional, cell-based; how it was run: as §1
[15] = system: Human immunodeficiency virus 1; assay: Antiviral activity against HIV-1 3B infected in human C8166 cells assessed as inhibition of virus-induced cytopathicity after 3 to 4 days by microscopic analysis; assay type: functional, organism-based; conditions: Human immunodeficiency virus 1, 3B
How it was run: (§4)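 CEM or C8166 cells at 5 × 10^5/ml infected with HIV-1 at 100 CCID50 per ml, then mixed 1:1 with compound dilutions and held at 37°C for 3–4 days. Giant cells were counted microscopically at ×100 against untreated infected cultures. EC50 is the concentration cutting syncytium formation by 50%.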

PBMC [16] = assay: Immunostimulatory activity against human PBMC assessed as IL-12 production at 22 uM after 72 hrs; assay type: functional, cell-based; how it was run: as §1
[17] = Cytotoxicity against human Molt4 cells after 3 to 4 days; assay type: cell-based; conditions: MOLT-4 cells; how it was run: as §2
PBMC [18] = assay: Immunostimulatory activity against human PBMC assessed as IL1-beta production at 22 uM after 72 hrs; assay type: functional, cell-based; how it was run: as §1
[19] = Binding affinity to HIV-1 3B gp120 after 6 mins by SPR analysis in presence of 10 mM CaCl2; design: species or system Human immunodeficiency virus 1
[20] = system: Human immunodeficiency virus 1; assay: Binding affinity to HIV-1 3B gp120 after 6 mins by SPR analysis
PBMC [21] = assay: Immunostimulatory activity against human PBMC assessed as IL-13 production at 22 uM after 72 hrs; assay type: functional, cell-based; how it was run: as §1
[22] = system: Human immunodeficiency virus 1; assay: Antiviral activity against X4 tropic HIV-1 3B infected in human Raji cells expressing DC-SIGN gene assessed as prevention of syncytium formation between persistently HIV-1 3B-infected Raji cells and uninfected human C8166 cells after 36 to 42 hrs by microscopic analysis; assay type: functional, organism-based; conditions: Human immunodeficiency virus 1, 3B
How it was run: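 Raji/DC-SIGN cells exposed 60 min to HIV-1 IIIB (2.2 × 10^6 pg/ml p24), washed by two centrifugations, then plated with compound dilutions and C8166 cells (10^7/ml, 50 μl); cocultures at 37°C scored microscopically for syncytia at ~36–48 h.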

PBMC [23] = assay: Immunostimulatory activity against human PBMC assessed as RANTES production at 21 uM after 72 hrs; assay type: functional, cell-based; how it was run: as §1
[24] = system: Human immunodeficiency virus 1; assay: Antiviral activity against compound pretreated X4 tropic HIV-1 3B infected in human Raji cells expressing DC-SIGN gene assessed as prevention of syncytium formation between persistently HIV-1 3B-infected Raji cells and uninfected human C8166 cells after 42 hrs by microscopic analysis; assay type: functional, organism-based; conditions: Human immunodeficiency virus 1, 3B
How it was run: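 Compound-pretreated virus captured by Raji/DC-SIGN cells for 60 min at 37°C, washed, then 200 μl mixed with 2 × 10^5 C8166 cells (further 5-fold dilution) and incubated 36–48 h at 37°C; syncytium formation scored microscopically.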

PBMC [25] = assay: Immunostimulatory activity against human PBMC assessed as G-CSF production at 22 uM after 72 hrs; assay type: functional, cell-based
[26] = system: Human immunodeficiency virus 1; assay: Ratio of EC90 to EC50 for R5 tropic HIV-1 clade F isolate BZ163 infected in human PBMC; assay type: functional; how it was run: as §3
[27] = Cytotoxicity against human Caco2 cells after 3 to 4 days; assay type: cell-based; conditions: Caco-2 cells; how it was run: as §2
[28] = system: Human immunodeficiency virus 1; assay: Antiviral activity against HIV-1 3B infected in human CEM cells assessed as inhibition of virus-induced cytopathicity after 3 to 4 days by microscopic analysis; assay type: functional, organism-based; conditions: Human immunodeficiency virus 1, 3B, CCRF-CEM; how it was run: as §4
PBMC [29] = assay: Immunostimulatory activity against human PBMC assessed as IL-8 production at 21 uM after 72 hrs; assay type: functional, cell-based; how it was run: as §1
PBMC [30] = assay: Immunostimulatory activity against human PBMC assessed as FGF production at 21 uM after 72 hrs; assay type: functional, cell-based
How it was run: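 PBMCs and PHA blasts from three donors (three independent experiments) cultured with 21 μM compound; supernatants collected at 72 h; cytokines quantified with the Bio-Plex human 27-plex bead immunoassay.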

For `CN[C@@H]1[C@H](O[C@@H]2OC[C@@H](O)[C@H](O)[C@H]2O)[C@@H](O)[C@H](O[C@H]2c3cc(C)c(C(=O)N[C@H](C)C(=O)O)c(O)c3-c3c(cc4c(c3O)C(=O)c3cc(OC)cc(O)c3C4=O)[C@@H]2O)O[C@@H]1C` [PRADIMICIN A], the “fold change (FC)” value (PBMC [1]) was 2, the EC50 [2] was 3.4 µM and the Ka [3] was 1.49 ×10⁴ /M/s. For the same molecule, the EC50 [4] was 5.9 µM, the Activity [5] was “inactive” and the CC50 [6] was over 50 µM. The Ratio [7] was 2, the “fold change (FC)” value (PBMC [8]) was 2 and the Activity (PBMC [9]) was “inactive”. The Activity (PBMC [10]) was “inactive”, the EC50 [11] was 10 µM and the Activity (PBMC [12]) was “inactive”. The Kd [13] was 6.1 ×10⁻³ /s, the Activity (PBMC [14]) was “inactive” and the EC50 [15] was 2.6 µM. For the same molecule, the Activity (PBMC [16]) was “inactive”, the CC50 [17] was over 50 µM and the Activity (PBMC [18]) was “inactive”. For the same molecule, the Kd [19] was 0.41 µM, the Activity [20] was “inactive” and the Activity (PBMC [21]) was “inactive”. The EC50 [22] was 5.4 µM, the Activity (PBMC [23]) was “inactive” and the EC50 [24] was 3.4 µM. For the same molecule, the Activity (PBMC [25]) was “inactive”, the Ratio [26] was 2 and the CC50 [27] was over 50 µM. For the same molecule, the EC50 [28] was 5.9 µM, the Activity (PBMC [29]) was “inactive” and the Activity (PBMC [30]) was “inactive”.

With `CN[C@@H]1[C@H](O[C@@H]2O[C@H](CO)[C@@H](O)[C@H](OS(=O)(=O)O)[C@H]2O)[C@@H](O)[C@H](O[C@H]2c3cc(C)c(C(=O)N[C@H](C)C(=O)O)c(O)c3-c3c(cc4c(c3O)C(=O)c3cc(OC)cc(O)c3C4=O)[C@@H]2O)O[C@@H]1C` [PRADIMICIN S] the “fold change (FC)” value (PBMC [1]) was 2, the EC50 [2] was 6 µM and the Ka [3] was 1.27 ×10⁴ /M/s. For the same molecule, the EC50 [4] was 15 µM, the Activity [5] was “inactive” and the CC50 [6] was over 230 µM. For the same molecule, the Ratio [7] was 2, the “fold change (FC)” value (PBMC [8]) was 2 and the Activity (PBMC [9]) was “inactive”. For the same molecule, the Activity (PBMC [10]) was “inactive”, the EC50 [11] was 17 µM and the Activity (PBMC [12]) was “inactive”. For the same molecule, the Kd [13] was 5.11 ×10⁻³ /s, the Activity (PBMC [14]) was “inactive” and the EC50 [15] was 5.1 µM. The Activity (PBMC [16]) was “inactive”, the CC50 [17] was over 230 µM and the Activity (PBMC [18]) was “inactive”. For the same molecule, the Kd [19] was 0.4 µM, the Activity [20] was “inactive” and the Activity (PBMC [21]) was “inactive”. The EC50 [22] was 5.1 µM, the Activity (PBMC [23]) was “inactive” and the EC50 [24] was 7.1 µM. For the same molecule, the Activity (PBMC [25]) was “inactive”, the Ratio [26] was 2 and the CC50 [27] was over 230 µM. For the same molecule, the EC50 [28] was 8.9 µM, the Activity (PBMC [29]) was “inactive” and the Activity (PBMC [30]) was “inactive”.
